Results on ten compounds are retold here after ChEMBL document CHEMBL3091306, “Synthesis, docking and pharmacological evaluation of novel homo- and hetero-bis 3-piperazinylpropylindole derivatives at SERT and 5-HT1A receptor” (Bioorg Med Chem, 2013).

The target of test [1] is T1, 5-hydroxytryptamine receptor 1A (Homo sapiens, UniProt P08908).
T1 sequence (P08908 whole entry): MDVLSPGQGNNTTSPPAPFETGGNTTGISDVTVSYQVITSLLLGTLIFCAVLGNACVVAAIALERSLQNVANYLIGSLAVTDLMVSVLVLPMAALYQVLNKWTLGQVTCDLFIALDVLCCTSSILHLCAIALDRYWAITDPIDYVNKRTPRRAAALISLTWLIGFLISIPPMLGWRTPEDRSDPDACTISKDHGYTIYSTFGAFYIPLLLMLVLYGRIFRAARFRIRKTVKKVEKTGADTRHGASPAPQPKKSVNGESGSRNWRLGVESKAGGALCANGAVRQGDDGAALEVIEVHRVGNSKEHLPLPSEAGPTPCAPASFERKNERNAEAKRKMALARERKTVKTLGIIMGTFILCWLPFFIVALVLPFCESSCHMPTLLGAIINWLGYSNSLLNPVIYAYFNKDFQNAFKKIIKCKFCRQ
The experiment in a line: Displacement of [3H]8-OH-DPAT from human 5-HT1A receptor expressed in HEK293 cells. It counts as cell-based.

The target in test [2] is Sodium-dependent serotonin transporter (Rattus norvegicus, UniProt P31652). Briefly: Displacement of [3H]paroxetine from SERT in rat cortical membranes after 6 mins by liquid scintillation counting. It counts as cell membranes. The gist of the method: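 Rat cortical membranes (0.35 mg original wet weight) incubated with 0.2 nM [3H]paroxetine and test compound at 10^-11–10^-4 M in 50 mM Tris–HCl pH 7.7 with 150 mM NaCl, 5 mM KCl, 1.0 ml, 6 min at 25 °C; stopped by rapid filtration through polyethyleneimine-soaked GF/B filters, ice-cold buffer washes.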
A general note: Loss of bound radioactivity is the signal in a displacement assay; it reports binding, not function.

Sequence of Sodium-dependent serotonin transporter (P31652 whole entry): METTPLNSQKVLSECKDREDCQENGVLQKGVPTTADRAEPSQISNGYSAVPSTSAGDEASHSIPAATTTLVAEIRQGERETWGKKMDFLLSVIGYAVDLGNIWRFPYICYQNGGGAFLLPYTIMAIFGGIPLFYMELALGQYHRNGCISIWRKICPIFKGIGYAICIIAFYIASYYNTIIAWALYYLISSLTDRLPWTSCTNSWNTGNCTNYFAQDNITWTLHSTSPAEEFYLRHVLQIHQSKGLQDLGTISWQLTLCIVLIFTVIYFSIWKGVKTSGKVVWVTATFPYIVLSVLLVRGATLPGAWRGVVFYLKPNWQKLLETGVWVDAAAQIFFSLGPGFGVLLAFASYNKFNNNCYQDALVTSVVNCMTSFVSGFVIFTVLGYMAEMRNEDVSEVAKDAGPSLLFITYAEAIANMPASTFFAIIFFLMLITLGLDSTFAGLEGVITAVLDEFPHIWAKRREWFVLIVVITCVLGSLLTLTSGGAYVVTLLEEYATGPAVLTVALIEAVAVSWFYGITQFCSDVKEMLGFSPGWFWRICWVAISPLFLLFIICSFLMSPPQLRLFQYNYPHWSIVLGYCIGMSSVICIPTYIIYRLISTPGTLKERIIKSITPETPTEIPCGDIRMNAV

By IC50 is commonly meant the concentration that gives 50% inhibition. Read a high IC50 as weaker potency. Consider `COc1ccc2[nH]cc(CCCN3CCN(CCCc4c[nH]c5ccccc45)CC3)c2c1`, for which the IC50 in test [1] came out at 4500 nM; in test [2] it was 43 nM.
Regarding `Brc1ccc2[nH]cc(CCCN3CCN(CCCc4c[nH]c5ccccc45)CC3)c2c1`, the IC50 worked out at 15 nM in test [1] and 137 nM in test [2].
In the case of `c1ccc2c(CCCN3CCN(CCCc4c[nH]c5ccccc45)CC3)c[nH]c2c1`, the IC50 in test [1] was found to be 2700 nM; in test [2], 37 nM.
On to `Fc1ccc2[nH]cc(CCCN3CCN(CCCc4c[nH]c5ccccc45)CC3)c2c1`, for which the IC50 was 16 nM in test [1] and 26 nM in test [2].
For `Brc1ccc2[nH]cc(CCCN3CCN(CCCc4c[nH]c5ccc(Br)cc45)CC3)c2c1`, the figures for the IC50 in test [1] and in test [2] were 1200 nM and 87 nM, respectively.
`COc1ccc2[nH]cc(CCCN3CCN(CCCc4c[nH]c5ccc(F)cc45)CC3)c2c1`: the results for the IC50 in test [1] and in test [2] were 7200 nM and 14 nM, respectively.
For the compound `COc1ccc2[nH]cc(CCCN3CCN(CCCc4c[nH]c5ccc(OC)cc45)CC3)c2c1`, the figures for the IC50 in test [1] and in test [2] were 599 nM and 98 nM, respectively.
As for `Fc1ccc2[nH]cc(CCCN3CCN(CCCc4c[nH]c5ccc(Br)cc45)CC3)c2c1`, the IC50 in test [1] turned out to be 4900 nM; in test [2], 61 nM.
On the same counts, the results for `Fc1ccc2[nH]cc(CCCN3CCN(CCCc4c[nH]c5ccc(F)cc45)CC3)c2c1` are 5700 nM and 13 nM.
As to `COc1ccc2[nH]cc(CCCN3CCN(CCCc4c[nH]c5ccc(Br)cc45)CC3)c2c1`, the IC50 in test [1] is 128 nM; in test [2], 39 nM.
